Test results as given in ChEMBL document CHEMBL1944507, “Structure-activity relationships for amide-, carbamate-, and urea-linked analogues of the tuberculosis drug (6S)-2-nitro-6-{[4-(trifluoromethoxy)benzyl]oxy}-6,7-dihydro-5H-imidazo[2,1-b][1,3]oxazine (PA-824)” (J Med Chem, 2012).
≈ marks a conversion by molar mass, not a printed value.

Tests used:
[1] = Chemical stability of the compound; format: physicochemical
[2] = test system: Salmonella typhimurium; assay: Induction of mutagenesis in Salmonella Typhimurium TA98 in presence of rat liver S9 fraction by Ames test; format: toxicity, organism-based; details: salmonella enterica subsp. enterica serovar typhimurium
In short: (§1)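 MicroAmes reverse mutation screen in Salmonella TA98 and TA100, preincubated with and without rat liver S9, at 0.25-250 μg/well.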

[3] = test system: Salmonella typhimurium; assay: Induction of mutagenesis in Salmonella Typhimurium TA100 in absence of rat liver S9 fraction by Ames test; format: toxicity, organism-based; details: salmonella enterica subsp. enterica serovar typhimurium; in short: as §1
[4] = AUC (0 to 72 hrs) in Beagle dog at 2 mg/kg, iv; format: ADME, organism-based, Canis lupus familiaris; set-up: time < 72 hr, dose 2 mg/kg, route intravenous; details: plasma
[5] = Cmax in Beagle dog at 2 mg/kg, iv; format: ADME, organism-based, Canis lupus familiaris; set-up: dose 2 mg/kg, route intravenous; details: in vivo
[6] = Metabolic stability of the compound in human liver microsomes assessed as compound remaining after 1 hr; format: ADME, Microsome; details: read-out: Stability
In short: (§2)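 Pooled human or CD-1 mouse liver microsomes incubated with compound for 1 h. Percentage of compound remaining calculated from analyte/internal standard peak area ratios.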

[7] = Metabolic stability of the compound in CD-1 mouse liver microsomes assessed as compound remaining after 1 hr; format: ADME, Microsome; details: read-out: Stability; in short: as §2
[8] = Plasma protein binding in human at 10 uM; format: ADME, cell-free; details: read-out: PPB (converted)
In short: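 Human plasma protein binding measured by equilibrium dialysis, with overnight incubation of compound at 10 μM containing 1% DMSO.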

[9] = Thermodynamic solubility of the compound at pH 1; format: physicochemical; details: buffer, read-out: Therm_solubility
[10] = Cmax in high fat diet fed Beagle dog at 20 mg/kg, po; format: ADME, organism-based, Canis lupus familiaris; set-up: dose 20 mg/kg, route oral; details: in vivo
[11] = AUC (0 to 24 hrs) in Sprague-Dawley rat at 20 mg/kg, po; format: ADME, organism-based; set-up: time < 24 hr, dose 20 mg/kg, route oral; details: plasma
[12] = AUC (0 to 72 hrs) in high fat diet fed Beagle dog at 20 mg/kg, po; format: ADME, organism-based, Canis lupus familiaris; set-up: time < 72 hr, dose 20 mg/kg, route oral; details: plasma
[13] = Half life in Sprague-Dawley rat at 1 mg/kg, iv; format: ADME, organism-based; set-up: dose 1 mg/kg, route intravenous; details: in vivo
[14] = Oral bioavailability in Sprague-Dawley rat at 20 mg/kg; format: ADME, organism-based; details: in vivo
[15] = biological target: Voltage-gated inwardly rectifying potassium channel KCNH2 (Homo sapiens, UniProt Q12809); assay: Inhibition of human Erg expressed in HEK293 cells by FAST patch clamp analysis; format: cell-based
[16] = Half life in Beagle dog at 20 mg/kg, po; format: ADME, organism-based, Canis lupus familiaris; set-up: dose 20 mg/kg, route oral; details: in vivo
[17] = Cmax in Sprague-Dawley rat at 20 mg/kg, po; format: ADME, organism-based; set-up: dose 20 mg/kg, route oral; details: in vivo
[18] = AUC (0 to infinity) in CD-1 mouse plasma at 40 mg/kg, po; format: ADME, organism-based; set-up: dose 40 mg/kg, route oral, time infinity
In short: (§3)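 CD-1 mice given a single oral dose of 40 mg/kg, suspended in 0.5% carboxymethylcellulose/0.08% Tween 80 in water. Plasma and lung samples quantified by LC-MS/MS. AUC extrapolated to infinity. Lung/plasma ratio is lung AUC divided by plasma AUC.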

[19] = Oral bioavailability in Beagle dog at 20 mg/kg; format: ADME, organism-based, Canis lupus familiaris; details: in vivo
[20] = Half life in high fat diet fed Beagle dog at 20 mg/kg, po; format: ADME, organism-based, Canis lupus familiaris; set-up: dose 20 mg/kg, route oral; details: in vivo
[21] = Tmax in Sprague-Dawley rat at 1 mg/kg, iv; format: ADME, organism-based; set-up: dose 1 mg/kg, route intravenous; details: in vivo
[22] = Cmax in Beagle dog at 20 mg/kg, po; format: ADME, organism-based, Canis lupus familiaris; set-up: dose 20 mg/kg, route oral; details: in vivo
[23] = AUC (0 to infinity) in CD-1 mouse lung at 40 mg/kg, po; format: ADME, organism-based; set-up: dose 40 mg/kg, route oral, time infinity; in short: as §3
[24] = Tmax in Sprague-Dawley rat at 20 mg/kg, po; format: ADME, organism-based; set-up: dose 20 mg/kg, route oral; details: in vivo
[25] = Tmax in high fat diet fed Beagle dog at 20 mg/kg, po; format: ADME, organism-based, Canis lupus familiaris; set-up: dose 20 mg/kg, route oral; details: in vivo
[26] = AUC (0 to 72 hrs) in Beagle dog at 20 mg/kg, po; format: ADME, organism-based, Canis lupus familiaris; set-up: time < 72 hr, dose 20 mg/kg, route oral; details: plasma
[27] = Kinetic solubility of the compound in water at pH 7 by HPLC analysis; format: physicochemical; details: read-out: Kinetic_solubility
[28] = Cmax in CD-1 mouse lung at 40 mg/kg, po; format: ADME, organism-based; set-up: dose 40 mg/kg, route oral; in short: as §3
[29] = Half life in Beagle dog at 2 mg/kg, iv; format: ADME, organism-based, Canis lupus familiaris; set-up: dose 2 mg/kg, route intravenous; details: in vivo
[30] = Cmax in Sprague-Dawley rat at 1 mg/kg, iv; format: ADME, organism-based; set-up: dose 1 mg/kg, route intravenous; details: in vivo
[31] = Tmax in Beagle dog at 20 mg/kg, po; format: ADME, organism-based, Canis lupus familiaris; set-up: dose 20 mg/kg, route oral; details: in vivo
[32] = test system: Mycobacterium tuberculosis; assay: Antimicrobial activity against Mycobacterium tuberculosis infected in BALB/c mouse assessed as fold reduction in lung CFU at 100 mg/kg, po administered 11 days after post infection qd for 5 days per week for 3 weeks relative to PA-824; format: functional
In short: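 Groups of 7 M. tb-infected BALB/c mice dosed orally at 100 mg/kg daily, 5 days/week for 3 weeks, starting on day 11 postinfection. Readout is the average lung CFU reduction in treated mice divided by the average CFU reduction in mice given the reference nitroimidazooxazine.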

[33] = AUC (0 to 24 hrs) in Sprague-Dawley rat at 1 mg/kg, iv; format: ADME, organism-based; set-up: time < 24 hr, dose 1 mg/kg, route intravenous; details: plasma
[34] = Half life in CD-1 mouse plasma at 40 mg/kg, po; format: ADME, organism-based; set-up: dose 40 mg/kg, route oral; in short: as §3
[35] = Cmax in CD-1 mouse plasma at 40 mg/kg, po; format: ADME, organism-based; set-up: dose 40 mg/kg, route oral; in short: as §3
[36] = Octanol-water partition coefficient, log P of the compound by shake-flask method; format: physicochemical
In short: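 Octanol-water partition coefficient measured by the shake-flask method.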

[37] = test system: Salmonella typhimurium; assay: Induction of mutagenesis in Salmonella Typhimurium TA98 in absence of rat liver S9 fraction by Ames test; format: toxicity, organism-based; details: salmonella enterica subsp. enterica serovar typhimurium; in short: as §1
[38] = Half life in CD-1 mouse lung at 40 mg/kg, po; format: ADME, organism-based; set-up: dose 40 mg/kg, route oral; in short: as §3
[39] = test system: Mycobacterium tuberculosis; assay: Antimicrobial activity against Mycobacterium tuberculosis infected in chronic BALB/c mouse infection model assessed as fold reduction in lung CFU at 30 mg/kg, po administered daily 5 days a week for 8 weeks starting 50 days post-infection; format: functional
In short: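 Chronic infection model: groups of 7 M. tb-infected BALB/c mice given 30 mg/kg orally, daily 5 days/week for 8 weeks, starting about 50 days postinfection. Lung CFU reduction expressed relative to the reference drug.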

[40] = Tmax in Beagle dog at 2 mg/kg, iv; format: ADME, organism-based, Canis lupus familiaris; set-up: dose 2 mg/kg, route intravenous; details: in vivo
[41] = Thermodynamic solubility of the compound at pH 7.4; format: physicochemical; details: buffer, read-out: Therm_solubility
[42] = test system: Salmonella typhimurium; assay: Induction of mutagenesis in Salmonella Typhimurium TA100 in presence of rat liver S9 fraction by Ames test; format: toxicity, organism-based; details: salmonella enterica subsp. enterica serovar typhimurium; in short: as §1

Sequence of Voltage-gated inwardly rectifying potassium channel KCNH2 (Q12809 whole entry): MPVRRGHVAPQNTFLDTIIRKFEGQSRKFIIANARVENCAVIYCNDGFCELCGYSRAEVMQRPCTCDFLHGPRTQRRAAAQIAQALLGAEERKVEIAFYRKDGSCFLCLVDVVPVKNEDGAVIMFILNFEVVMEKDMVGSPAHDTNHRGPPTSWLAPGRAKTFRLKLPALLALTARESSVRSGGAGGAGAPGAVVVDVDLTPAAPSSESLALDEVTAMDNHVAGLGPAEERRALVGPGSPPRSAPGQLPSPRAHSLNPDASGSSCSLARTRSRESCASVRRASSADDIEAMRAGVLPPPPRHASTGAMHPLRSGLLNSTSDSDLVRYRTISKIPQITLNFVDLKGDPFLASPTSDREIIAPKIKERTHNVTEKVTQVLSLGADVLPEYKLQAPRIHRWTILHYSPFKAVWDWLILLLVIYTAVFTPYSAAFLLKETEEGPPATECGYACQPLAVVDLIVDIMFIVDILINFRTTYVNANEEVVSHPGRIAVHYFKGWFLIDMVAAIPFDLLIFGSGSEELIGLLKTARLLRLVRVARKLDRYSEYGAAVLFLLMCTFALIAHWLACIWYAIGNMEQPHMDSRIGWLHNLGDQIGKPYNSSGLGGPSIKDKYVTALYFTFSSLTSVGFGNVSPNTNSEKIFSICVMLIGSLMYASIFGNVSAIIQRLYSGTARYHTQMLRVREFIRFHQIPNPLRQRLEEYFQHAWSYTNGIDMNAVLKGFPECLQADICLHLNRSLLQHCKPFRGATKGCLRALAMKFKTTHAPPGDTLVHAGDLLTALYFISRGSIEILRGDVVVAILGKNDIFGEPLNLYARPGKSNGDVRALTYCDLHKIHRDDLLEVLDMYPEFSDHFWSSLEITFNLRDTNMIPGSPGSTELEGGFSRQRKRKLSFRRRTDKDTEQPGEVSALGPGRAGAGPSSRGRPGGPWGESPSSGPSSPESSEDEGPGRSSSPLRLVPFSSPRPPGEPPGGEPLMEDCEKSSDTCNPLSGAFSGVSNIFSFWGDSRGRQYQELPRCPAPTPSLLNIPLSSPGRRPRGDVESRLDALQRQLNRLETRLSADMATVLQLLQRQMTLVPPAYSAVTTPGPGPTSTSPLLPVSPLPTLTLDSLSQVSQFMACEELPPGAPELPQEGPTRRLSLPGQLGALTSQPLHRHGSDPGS

O=C(N[C@@H]1COc2nc([N+](=O)[O-])cn2C1)Oc1ccc(OC(F)(F)F)cc1
Stability [1]: Unstable

O=C(O[C@@H]1COc2nc([N+](=O)[O-])cn2C1)N1CCN(c2ccc(OC(F)(F)F)cc2)CC1
Activity [2]: Non-toxic
Activity [3]: Non-toxic
AUC(0-t) at 72 h [4]: 27600 ng·h/mL
Cmax [5]: 1700 ng/mL
remaining at 1 h [6]: 82%
remaining at 1 h [7]: 85%
fraction unbound at 10 µM [8]: 0.09
solubility thermodynamic [9]: 169 µM (≈ 77.3 µg/mL)
Cmax [10]: 5200 ng/mL
AUC(0-t) at 24 h [11]: 67400 ng·h/mL
AUC(0-t) at 72 h [12]: 182000 ng·h/mL
half-life [13]: 8.3 h
bioavailability [14]: 57%
IC50 [15]: > 30 µM
half-life [16]: 29 h
Cmax [17]: 4400 ng/mL
AUC(0-inf) [18]: 53400 ng·h/mL
bioavailability [19]: 84%
half-life [20]: 30 h
Tmax [21]: 4.98 min
Cmax [22]: 5800 ng/mL
AUC(0-inf) [23]: 169000 ng·h/mL
Tmax [24]: 5 h
Tmax [25]: 12 h
AUC(0-t) at 72 h [26]: 232000 ng·h/mL
solubility kinetic [27]: 17 µg/mL (≈ 37.2 µM)
Cmax [28]: 11700 ng/mL
half-life [29]: 28 h
Cmax [30]: 700 ng/mL
Tmax [31]: 8 h
fold change (FC) [32]: 5.2
AUC(0-t) at 24 h [33]: 5930 ng·h/mL
half-life [34]: 10.5 h
Cmax [35]: 2500 ng/mL
logP [36]: 2.82
Activity [37]: Non-toxic
half-life [38]: 10.5 h
fold change (FC) [39]: 0.92
Tmax [40]: 0.5 h
solubility thermodynamic [41]: 33 µM (≈ 15.1 µg/mL)
Activity [42]: Non-toxic
